# Test results taken from PubChem BioAssay.
# Active and inactive are the calls of the source.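 The calls were made as follows, unless noted: active = viability loss from added drug above about 55%, and viability with drug at most 40%, in both replicates (limit read from the data, passing the limit was not always enough); inconclusive = both conditions met in only one replicate; inactive = neither replicate meets both conditions.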
# Assays:
# [1] = reducers of endogenous Her2 protein level, primary screen, SKBR3 breast tumor cells, AlphaScreen, ATP viability (AID 461;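 active = Her2 level under about 52% in both replicate screens, with viability over 70% of control, limit read from the data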;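 as to Her2 level: lower value means less Her2 protein in the cells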;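 as to viability: percent of carrier control wells set as 100% viability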); conditions: 18-24 h, measured here: SKBR3 viability, ATP luminescence, at 10 µM
# [2] = molecular target: Receptor tyrosine-protein kinase erbB-2 (Homo sapiens) (UniProt P04626); test: as above; conditions: 18-24 h, at 10 µM, stronger effect = lower value
# [3] = SK-BR-3 cell growth inhibitors, pilot screen, 24 h, human (AID 572;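 active = viability at or below 10% of carrier control in both of two separate runs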;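 also: compound exposure lasted between 18 and 24 h rather than exactly 24 h; 100% = carrier-treated control wells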); conditions: SK-BR-3 viability, CellTiter-Glo luminescence, at 10 µM, stronger effect = lower value
# [4] = HUVEC growth inhibition – cell-based, human, primary screen (AID 575;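 active = viability at or below 30% in both replicate assays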;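 also: 100% = median of untreated cell wells with 0.1% DMSO on each plate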); conditions: HUVEC proliferation, CellTiter-Glo luminescence, 72 h; at 10 µM; stronger effect = lower value
# In short: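 Test system: primary human umbilical vein endothelial cells. Quantity: 1250 cells/well. Compound: single 10 µM dose, 0.1% DMSO, from 5x medium stock. Timing: 72 h treatment at 37 °C. Detection: ATP-based CellTiter-Glo luminescent read. Benchmarks: vehicle and MePR control wells. Format: 384-well plates coated with collagen.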
# [5] = growth inhibitors of H69AR lung tumor, primary screen, human, duplicate replicates (AID 580;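 active = viability at or under a set limit in both replicates, limit being median viability minus 3 SD, cut at about 48% in these data, passing the limit was not always enough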;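 also: 100% = mean luminescence of untreated wells and 0% = no signal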); conditions: H69AR lung tumor cells viability, ATP luminescence, 72 h; at 10 µM; stronger effect = lower value
# [6] = reversal of MRP1-mediated doxorubicin resistance, pilot screen, H69AR cells, doxorubicin co-treatment (AID 601); conditions: CellTiter-Glo, 72 h, at 10 µM; for differential viability (reversal): stronger effect = higher value
# [7] = 384-well plate pilot, post-Golgi transport modulator project, inhibition of yeast transport mutant growth (AID 636; in the data active = inhibition above about 31%); conditions: absorbance 615 nm, about 18 h, stronger effect = higher value
# [8] = growth suppression of yeast trafficking mutant, preliminary HTS, modulators of trafficking downstream of Golgi apparatus project, 1536-format plate, OD 615 nm (AID 637; in the data active = inhibition above about 30%); conditions: yeast transport mutant growth, absorbance 615 nm, 18 h; stronger effect = higher value
# [9] = H69AR cells + 2 uM doxorubicin, measured here: viability with 2 uM doxorubicin, stronger effect = lower value
# [10] = H69AR cells, compound alone cytotoxicity
# Receptor tyrosine-protein kinase erbB-2 (Homo sapiens), sequence (P04626 whole entry, looked up): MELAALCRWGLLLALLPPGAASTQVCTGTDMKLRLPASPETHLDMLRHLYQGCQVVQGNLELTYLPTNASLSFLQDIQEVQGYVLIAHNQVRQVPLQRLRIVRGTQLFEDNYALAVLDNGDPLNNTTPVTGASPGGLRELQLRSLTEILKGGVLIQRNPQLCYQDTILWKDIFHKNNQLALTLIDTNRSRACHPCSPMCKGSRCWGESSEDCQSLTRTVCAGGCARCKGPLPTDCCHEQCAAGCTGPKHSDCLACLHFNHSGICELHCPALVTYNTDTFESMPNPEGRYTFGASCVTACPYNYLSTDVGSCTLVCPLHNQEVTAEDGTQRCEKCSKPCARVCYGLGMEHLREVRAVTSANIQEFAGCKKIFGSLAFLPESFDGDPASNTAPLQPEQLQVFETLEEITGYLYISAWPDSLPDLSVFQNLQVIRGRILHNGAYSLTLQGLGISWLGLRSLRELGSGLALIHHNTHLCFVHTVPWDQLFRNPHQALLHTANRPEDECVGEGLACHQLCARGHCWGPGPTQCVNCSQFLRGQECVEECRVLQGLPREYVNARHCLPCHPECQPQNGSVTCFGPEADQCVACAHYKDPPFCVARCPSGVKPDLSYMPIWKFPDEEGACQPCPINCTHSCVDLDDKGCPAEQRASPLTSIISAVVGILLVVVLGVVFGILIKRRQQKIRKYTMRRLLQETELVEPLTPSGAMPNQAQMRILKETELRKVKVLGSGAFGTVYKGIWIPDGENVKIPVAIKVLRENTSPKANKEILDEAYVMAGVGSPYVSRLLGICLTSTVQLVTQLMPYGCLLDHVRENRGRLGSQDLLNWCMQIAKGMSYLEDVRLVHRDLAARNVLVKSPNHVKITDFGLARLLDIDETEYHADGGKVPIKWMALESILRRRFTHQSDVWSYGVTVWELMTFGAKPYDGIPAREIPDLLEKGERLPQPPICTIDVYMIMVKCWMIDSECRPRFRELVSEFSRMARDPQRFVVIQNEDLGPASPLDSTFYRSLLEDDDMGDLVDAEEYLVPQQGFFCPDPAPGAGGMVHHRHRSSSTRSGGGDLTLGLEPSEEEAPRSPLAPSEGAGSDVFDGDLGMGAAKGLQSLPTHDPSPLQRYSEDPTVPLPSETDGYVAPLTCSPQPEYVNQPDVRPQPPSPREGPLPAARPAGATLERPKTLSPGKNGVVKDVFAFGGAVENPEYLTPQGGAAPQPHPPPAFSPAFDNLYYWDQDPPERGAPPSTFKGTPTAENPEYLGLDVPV
Structure (SMILES),viability [1] [%],Her2 level [2],viability [3],viability [4],viability [5],differential viability (reversal) ([6]; H69AR cells + 2 uM doxorubicin),"viability [6, 9] [%]","viability [6, 10] [%]",inhibition [7],inhibition [8]
Cc1ccc(S(=O)(=O)Cn2nnnc2CN(Cc2ccco2)Cc2cccs2)cc1,91.5,97.5% (inactive),91.5% (inactive),104% (inactive),80.6% (inactive),4.66% (inactive),75.9,80.6,-5.87% (inactive),-7.87% (inactive)
CC(=O)N(CCc1ccccc1C)Cc1cc2cc3c(cc2[nH]c1=O)OCO3,99,85.5% (inactive),99% (inactive),90.1% (inactive),91.2% (inactive),-2.76% (inactive),93.9,91.2,-2.03% (inactive),4.44% (inactive)
CC(C)C(c1nnnn1C1CCCC1)N1CCN(C(=O)c2ccco2)CC1 (stereo not given),114,96% (inactive),114% (inactive),82.1% (inactive),88.8% (inactive),15.8% (inactive),72.9,88.8,-1.82% (inactive),-11.8% (inactive)
Cc1ccc(CNC(=O)C2CCN(S(=O)(=O)c3cccs3)CC2)o1,138,87% (inactive),138% (inactive),89.5% (inactive),81% (inactive),6.39% (inactive),74.6,81,-4.68% (inactive),4.76% (inactive)
Cc1ccc(CCNC(=O)C2CCN(S(=O)(=O)c3cccc4nsnc34)CC2)cc1,93.5,108% (inactive),93.5% (inactive),107% (inactive),95.6% (inactive),-3.61% (inactive),99.2,95.6,2.13% (inactive),0.33% (inactive)
CC(=O)Nc1cccc(NC(=O)C2CCCN2C(=O)Nc2ccc(C)cc2)c1 (stereo not given),89,93.5% (inactive),89% (inactive),99.9% (inactive),100% (inactive),10.7% (inactive),89.7,100,-0.68% (inactive),-6.89% (inactive)
O=S(=O)(NCC1CCCO1)c1ccc(S(=O)(=O)N2CCc3ccccc3C2)cc1 (stereo not given),90,93.5% (inactive),90% (inactive),94.9% (inactive),94.8% (inactive),5.08% (inactive),89.8,94.8,0.26% (inactive),2.42% (inactive)
COC(=O)CN(c1ccc(F)cc1)S(=O)(=O)c1ccccc1,91.5,109% (inactive),91.5% (inactive),122% (inactive),92.1% (inactive),-0.7% (inactive),92.8,92.1,0.13% (inactive),-3.93% (inactive)
COc1ccccc1C(=O)N1CCCC(c2nc(-c3cc(OC)c(OC)c(OC)c3)no2)C1 (stereo not given),120,90% (inactive),120% (inactive),99.4% (inactive),78.8% (inactive),23.2% (inactive),55.6,78.8,-6.71% (inactive),7.3% (inactive)
CC(C)(C)N=C1NC(=NC(C)(C)C)c2ccccc21,77,86% (inactive),77% (inactive),86% (inactive),69.3% (inactive),-11.5% (inactive),80.8,69.3,0.92% (inactive),-7.64% (inactive)
Cc1nc(NC2=NCN(CCN3CCOCC3)CN2)nc2c(C)cccc12,114,91.5% (inactive),114% (inactive),77.3% (inactive),95.2% (inactive),-12.6% (inactive),108,95.2,-2.11% (inactive),-7.33% (inactive)
CCOC(=O)C1=C(CSc2nc(C)cc(C)c2C#N)OC(N)=C(C#N)C1c1cccs1 (stereo not given),108,85.5% (inactive),108% (inactive),78.5% (inactive),83.1% (inactive),8.64% (inactive),74.5,83.1,-5.33% (inactive),0.16% (inactive)
CCn1nnnc1SCC(=O)N1CCOCC1,116,91% (inactive),116% (inactive),101% (inactive),97.6% (inactive),11.3% (inactive),86.3,97.6,-4.53% (inactive),3.44% (inactive)
CCN(CC(=O)NCc1cccs1)C(=O)c1cc(S(=O)(=O)N2CCOCC2)ccc1C,89.5,118% (inactive),89.5% (inactive),98.8% (inactive),87.7% (inactive),-0.58% (inactive),88.3,87.7,-4.03% (inactive),-10% (inactive)
COC(=O)c1nc(N)sc1-c1ccccc1,96,93% (inactive),96% (inactive),95.1% (inactive),93.3% (inactive),13.3% (inactive),80,93.3,-6.13% (inactive),1.43% (inactive)
c1ccc(CSCc2cn3ccsc3n2)cc1,93.5,95.5% (inactive),93.5% (inactive),104% (inactive),99.1% (inactive),14.5% (inactive),84.6,99.1,-0.27% (inactive),-3.49% (inactive)

Structure (SMILES),viability [1] [%],Her2 level [2],viability [3],viability [4],viability [5],differential viability (reversal) ([6]; H69AR cells + 2 uM doxorubicin),"viability [6, 9] [%]","viability [6, 10] [%]",inhibition [7],inhibition [8]
COCCCn1c(SCC(=O)N2CCc3ccccc32)nnc1-c1ccoc1C,108,80% (inactive),108% (inactive),93.8% (inactive),98.4% (inactive),2.4% (inactive),96,98.4,-4.67% (inactive),0.65% (inactive)
CCOC(=O)C1=C(C)NC(=O)C(C#N)C1c1ccco1 (stereo not given),104,85% (inactive),104% (inactive),92.6% (inactive),90% (inactive),-0.555% (inactive),90.6,90,-4.8% (inactive),-1.31% (inactive)
CCOc1cc(NC(=O)c2ccccn2)c(OCC)cc1NC(=O)CC(C)C,74,102% (inactive),74% (inactive),63.1% (inactive),89% (inactive),-6.29% (inactive),95.2,89,1.2% (inactive),-6.23% (inactive)
CC(C)CNC(=O)c1ccccc1NC(=O)CN(c1ccc2c(c1)OCCO2)S(C)(=O)=O,92,121% (inactive),92% (inactive),96.8% (inactive),92.3% (inactive),1.55% (inactive),90.8,92.3,-0.27% (inactive),-8.23% (inactive)
CN1CCN(C(=O)C2(NC(=O)Nc3cccc(F)c3)CCCCC2)CC1,81,97% (inactive),81% (inactive),97.4% (inactive),93.9% (inactive),-9.36% (inactive),103,93.9,-3.65% (inactive),-3.02% (inactive)
O=C(COc1ccccc1)Nc1ccccc1N1CCN(c2ccccc2)CC1,80,86% (inactive),80% (inactive),96% (inactive),84.2% (inactive),1.58% (inactive),82.6,84.2,-4.27% (inactive),2.62% (inactive)
CC1(C)CC(=O)C(C=Nc2ccncc2)=C(O)C1,96.5,93% (inactive),96.5% (inactive),92.2% (inactive),106% (inactive),7.13% (inactive),99.3,106,-4.19% (inactive),-7.62% (inactive)
COC(=O)CSc1nc2sc3c(c2c(=O)n1C1CCCCC1)CCN(C)C3,102,75.5% (inactive),102% (inactive),84.7% (inactive),95% (inactive),2.91% (inactive),92.1,95,-5.66% (inactive),1.83% (inactive)
CC1Cc2ccccc2N1Cc1cc(=O)n2ccsc2n1 (stereo not given),102,78.5% (inactive),102% (inactive),80.4% (inactive),74.7% (inactive),-17.9% (inactive),92.6,74.7,-2.99% (inactive),-6.98% (inactive)
Cc1ccc(-c2cn3cccnc3n2)cc1NC(=O)c1ccc(Br)o1,95.5,86.5% (inactive),95.5% (inactive),97.6% (inactive),88.5% (inactive),8.45% (inactive),80,88.5,-0.39% (inactive),-7.46% (inactive)
O=C(O)c1ccc2noc(-c3ccccc3)c2c1,127,106% (inactive),127% (inactive),86.9% (inactive),97.8% (inactive),5.36% (inactive),92.4,97.8,-4.74% (inactive),-4% (inactive)
c1ccc(-c2csc(N3CCCCCC3)n2)cc1,91.5,104% (inactive),91.5% (inactive),104% (inactive),100% (inactive),14.9% (inactive),85.6,100,-0.27% (inactive),-4.35% (inactive)
Cc1nc(-c2cccc(-c3noc(C)n3)c2)no1,87.5,99% (inactive),87.5% (inactive),86.1% (inactive),102% (inactive),5.99% (inactive),95.8,102,-5.54% (inactive),-1.48% (inactive)
Cc1nc2sc(C(c3cccc(F)c3)N3CCC(C)CC3)c(O)n2n1 (stereo not given),88,77% (inactive),88% (inactive),101% (inactive),96.3% (inactive),9.65% (inactive),86.7,96.3,-6.71% (inactive),1.75% (inactive)
O=C(NCc1ccccn1)c1ccc2nc(-c3ccco3)c(-c3ccco3)nc2c1,101,90.5% (inactive),101% (inactive),111% (inactive),73.8% (inactive),-5.92% (inactive),79.8,73.8,-5.66% (inactive),2.13% (inactive)
CC(C)COc1ccc(-c2nnn(CC(=O)N3CCCC3)n2)cc1,86,85% (inactive),86% (inactive),108% (inactive),104% (inactive),14.9% (inactive),88.9,104,-8.67% (inactive),16.9% (inactive)
